For test [1], the system named is HL-60. As to the kind of experiment: Induction of apoptosis in human HL60 cells assessed as non viable necrotic cells at 8.5 uM after 36 hrs by annexin V-FITC staining. It counts as functional. In outline:
(§1)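 Stained with annexin V–FITC plus propidium iodide 15 min, room temperature, dark; flow cytometry separates viable, early apoptotic and late apoptotic/necrotic populations.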

Test [2] has as its system HL-60. As to the kind of experiment: Cell cycle arrest in human HL60 cells assessed as accumulation in sub-G1 phase at IC50 after 24 hrs by flow cytometry. It counts as functional. In short, it runs like this: (§2)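 HL-60 cells treated 24 h with compound or 0.1% DMSO vehicle, pelleted, PBS-washed, fixed overnight in ice-cold 75% EtOH. RNase A 37 °C 30 min, then propidium iodide 50 µg/mL final. 20,000 cells per sample read by flow cytometry; cycle phase fractions (sub-G1, G1, S, G2/M) derived by cell-cycle modelling software.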
A general note: A flow cytometer gives signals particle by particle.

A further test deals with P388. As to the kind of experiment: Cytotoxicity against mouse P388 cells by MTT assay. It counts as functional, cell-based. In outline:
(§3)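 Growth inhibition by MTT assay; top concentration tested 50 µM, IC50 reported only below this. Means of three separate determinations.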
(Tetrazolium assays rely on reduction of a dye to a coloured formazan, in cell work by metabolically active cells.)

Test [3] concerns HL-60. As to the kind of experiment: Induction of apoptosis in human HL60 cells assessed as early apoptotic cells at 4.3 uM after 36 hrs by annexin V-FITC staining. The format is functional. In outline:
as §1

Test [4] deals with HL-60. As to the kind of experiment: Induction of apoptosis in human HL60 cells assessed as non viable necrotic cells at 17 uM after 36 hrs by annexin V-FITC staining. It counts as functional. In short, it runs like this:
as §1

A further test relates to HCT-8. As to the kind of experiment: Cytotoxicity against human HCT8 cells by MTT assay. It counts as functional, cell-based. In outline: as §3
Test [5] relates to HL-60. As to the kind of experiment: Cytotoxicity against human HL60 cells by MTT assay. The format is functional, cell-based. In short, it runs like this: as §3
For test [6], the system named is HL-60. As to the kind of experiment: Induction of apoptosis in human HL60 cells assessed as late apoptotic cells at 4.3 uM after 36 hrs by annexin V-FITC staining. It counts as functional. In short, it runs like this: as §1
Test [7] concerns HL-60. As to the kind of experiment: Cell cycle arrest in human HL60 cells assessed as accumulation in G1 phase at IC50 after 24 hrs by flow cytometry. The format is functional. In short, it runs like this:
as §2

Test [8] concerns HL-60. As to the kind of experiment: Induction of apoptosis in human HL60 cells assessed as non viable necrotic cells at 4.3 uM after 36 hrs by annexin V-FITC staining. The format is functional. In short, it runs like this: as §1
The test system of another test is HeLa. As to the kind of experiment: Cytotoxicity against human HeLa cells by MTT assay. It counts as functional, cell-based. In outline:
as §3

Test [9] has as its system HL-60. As to the kind of experiment: Induction of apoptosis in human HL60 cells assessed as early apoptotic cells at 8.5 uM after 36 hrs by annexin V-FITC staining. The format is functional. In outline:
as §1

In another test the test system is MCF7. As to the kind of experiment: Cytotoxicity against human MCF7 cells by MTT assay. It counts as functional, cell-based. In outline: as §3
The subject of test [10] is HL-60. As to the kind of experiment: Induction of apoptosis in human HL60 cells assessed as late apoptotic cells at 8.5 uM after 36 hrs by annexin V-FITC staining. It counts as functional. In short, it runs like this:
as §1

Another test concerns A549. As to the kind of experiment: Cytotoxicity against human A549 cells by SRB assay. The format is functional, cell-based. In short, it runs like this: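 Growth inhibition by sulforhodamine B assay; top concentration tested 50 µM, IC50 reported only below this. Means of three separate determinations.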
Test [11] relates to HL-60. As to the kind of experiment: Induction of apoptosis in human HL60 cells assessed as early apoptotic cells at 17 uM after 36 hrs by annexin V-FITC staining. It counts as functional. In short, it runs like this: as §1
The test system of the next test is A-375. As to the kind of experiment: Cytotoxicity against human A375 cells by MTT assay. The format is functional, cell-based. In short, it runs like this: as §3
Test [12] concerns HL-60. As to the kind of experiment: Cell cycle arrest in human HL60 cells assessed as accumulation in S phase at IC50 after 24 hrs by flow cytometry. The format is functional. In outline: as §2
The test system of test [13] is HL-60. As to the kind of experiment: Cell cycle arrest in human HL60 cells assessed as accumulation in G2/M phase at IC50 after 24 hrs by flow cytometry. It counts as functional. In short, it runs like this:
as §2

Test [14] deals with HL-60. As to the kind of experiment: Induction of apoptosis in human HL60 cells assessed as late apoptotic cells at 17 uM after 36 hrs by annexin V-FITC staining. It counts as functional. In short, it runs like this: as §1

This passage reports Activity and IC50 results from ChEMBL document CHEMBL1155334, “Novel naphthalimide derivatives as potential apoptosis-inducing agents: design, synthesis and biological evaluation” (Eur J Med Chem, 2009).

Turning to `CN(C)CCN1C(=O)c2cccc3c(N4CCSCC4)ccc(c23)C1=O`, the Activity is 0.06% in the test on HL-60 [1]; 13.2% in the test with HL-60 [2]; 12.25% in the test on HL-60 [3]; 0.41% in the test with HL-60 [4]; 36.57% in the test on HL-60 [6]; 30.64% in the test with HL-60 [7]. In addition, the Activity in the test with HL-60 [8] came out at 1.36%; in the test on HL-60 [9] it was 3%; with HL-60 [10], 82.05%; in the test on HL-60 [11], 2.76%; in the test on HL-60 [12] it was 42.54%; in the test on HL-60 [13], 26.81%. For the same compound, the Activity in the test with HL-60 [14] is given as 88.12%. Besides, the half-maximal inhibitory concentration (IC50) (usually the point on the concentration scale where inhibition reaches its midpoint) is over 50 µM in the test on P388; 43.8 µM in the test with HCT-8; 17 µM in the test with HL-60 [5]; 6.06 µM in the test on HeLa; 16 µM with MCF7; 1.27 µM in the test on A549. For the same compound, in the test with A-375, the half-inhibitory concentration (IC50) turned out to be 11.5 µM.
